Assay results collected from several papers.
Protocols differ between the studies behind these lines.
Target: Phosphatidylinositol 4-kinase beta (PI4KB, Homo sapiens, UniProt Q9UBF8)

Cn1cc(-c2cc(F)cc(N3CCn4c(cc5c4CCCC5)C3=O)c2CO)cc(Nc2ccc(N3CCN(C4COC4)CC3)cn2)c1=O  inhibition (enzyme activity, inhibitor; 0.1 µM): -3%
Cn1cncc1[C@](O)(COc1ccc(C#N)cc1-c1ccc(OC(F)(F)F)cc1)c1ccc(C#N)cc1  remaining binding (cell-free assay, competition with immobilised ligand; 1 µM): 94%
C#Cc1n[nH]c2c(-c3cn(C(C)c4ccccn4)c(=O)[nH]c3=O)cc(F)cc12 (centres unmarked)  inhibition (enzyme activity, inhibitor; 1 µM): -4.1%
COc1ncccc1-c1cnn2ccc(N3CCN(C(=O)OC(C)C)CC3)nc12  remaining binding (binding, competition with immobilised ligand; 1 µM): 100%
Nc1ncc(-c2nc(N3CCOCC3)nc(N3CCOCC3)n2)c(C(F)F)n1  remaining binding (binding, competition with immobilised ligand; 10 µM): 75%
Cc1nn(C)cc1-c1nc2c(N3CCN(Cc4ccc(Cl)cc4)CC3)c(Cl)cnc2[nH]1  remaining binding (binding, competition with immobilised ligand; 1 µM): 100%
C#Cc1n[nH]c2c(-c3cn([C@@H](C)c4ccccc4)c(=O)[nH]c3=O)cc(F)cc12  inhibition (enzyme activity, inhibitor; 0.1 µM): -2.5%
Cn1cc(-c2cccc(N3CCc4c(sc5c4CC(C)(C)C5)C3=O)c2CO)cc(Nc2ccncn2)c1=O  inhibition (enzyme activity, inhibitor; 1 µM): -4%
